Rows were chosen to be rich in hits. Some 3.5% of all compounds tested hit in one or more screens of this group.
RGS4 block – RGS4 inhibitors, primary screen, cell-based, HEK293 M3R inducible RGS4, calcium flux | Regulator of G-protein signaling 4 (Homo sapiens), P49798 | Fluo-4 calcium flux; active compounds read high; triggered by carbachol at its EC20 | B-score at 10 µM | hit rate 0.45% among 310,000 | AID 463165, 2010;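 active = B-score, a plate-corrected calcium signal, over three deviations above library mean, with baseline fluorescence within five deviations of library mean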;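 also: RGS4 expression induced by doxycycline in cells with stable M3 receptor; B-score is computed from the integrated fluorescence ratio over baseline after carbachol; higher B-score means a larger calcium signal and so more RGS4 inhibition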
Target sequence (P49798 whole entry, looked up): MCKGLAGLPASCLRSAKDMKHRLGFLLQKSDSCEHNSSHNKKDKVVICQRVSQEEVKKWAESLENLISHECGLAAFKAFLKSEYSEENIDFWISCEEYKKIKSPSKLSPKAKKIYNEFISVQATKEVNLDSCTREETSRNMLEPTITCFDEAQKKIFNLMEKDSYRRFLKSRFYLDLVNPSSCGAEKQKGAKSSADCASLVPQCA
RGS4 act – RGS4 potentiators or activators, primary screen, cell-based, HEK293 M3R inducible RGS4, calcium flux; carbachol calcium flux Fluo4; active compounds read low; hit rate 0.92% among 310,000; B-score at 10 µM;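 active = B-score of the integrated calcium signal more than 4 SD below the library mean, with starting fluorescence not abnormally high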;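 also: negative B-score means reduced calcium response which marks RGS4 activation or potentiation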
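Detection: kinetic calcium fluorescence imaging with Fluo4-AM dye, 2 µM / Material: HEK293 cells with stable M3R and inducible RGS4 / Schedule: recording 10 s baseline at 1 Hz, 100 s post-agonist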
MrgX1 antagonist – antagonists of human MrgX1 receptor, primary screen, HEK293 cells, Fluo-4 calcium flux; hit rate 1.3% among 310,000; AID 588676, 2011; B-score at 10 µM; Mas-related G-protein coupled receptor member X1 (Homo sapiens), Q96LB2; BAM8-22 antagonism; active compounds read low;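 active = calcium-response B-score plate-corrected more than 3 library SD below zero, starting fluorescence within 5 deviations, no agonist response on first addition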;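 also: peak minus trough fluorescence over baseline after final BAM8-22 challenge near maximal dose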
Target sequence (Q96LB2 whole entry, looked up): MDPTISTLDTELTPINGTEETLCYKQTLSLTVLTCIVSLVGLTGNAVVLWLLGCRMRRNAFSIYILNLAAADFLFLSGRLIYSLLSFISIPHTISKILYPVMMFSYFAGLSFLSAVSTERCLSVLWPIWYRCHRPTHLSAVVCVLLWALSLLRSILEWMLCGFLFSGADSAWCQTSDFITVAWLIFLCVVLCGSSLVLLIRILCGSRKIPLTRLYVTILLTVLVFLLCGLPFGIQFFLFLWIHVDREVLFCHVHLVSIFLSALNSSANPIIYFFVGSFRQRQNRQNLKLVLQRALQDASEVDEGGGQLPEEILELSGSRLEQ
MrgX1 allo act – positive allosteric modulators of MrgX1, primary screen, HEK293 cells, Fluo-4 calcium flux. Mas-related G-protein coupled receptor member X1 (Homo sapiens), Q96LB2. FDSS; active compounds read high. B-score at 10 µM. hit rate 0.63% among 310,000;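 active = plate-corrected calcium response at least 3 library SD above typical, normal starting fluorescence, not activating the receptor alone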;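 also: compound read alongside a low EC10 to EC30 dose of BAM8-22 agonist; peak minus trough fluorescence over baseline measured at the second addition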
MrgX1 agonist – agonists of human MrgX1 receptor, primary screen, HEK293 cells, Fluo-4 calcium flux | hit rate 0.44% among 310,000 | Mas-related G-protein coupled receptor member X1 (Homo sapiens), Q96LB2 | Fluo-4 calcium fluorescence, agonist mode; active compounds read high | B-score at 10 µM | AID 588627, 2011;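 active = calcium response B-score plate-corrected fluorescence ratio at least 3 library SD, with starting fluorescence B-score inside 5 SD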
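Material: HEK293 cells stably expressing human MrgX1 receptor | Quantity: 15,000 cells per well | Times: Cells plated overnight, dye loaded 0.5 h 37 °C, 0.5 h room temperature | Measured by: Kinetic Fluo-4 NW fluorescence of intracellular calcium | Control set: Positive and negative controls per plate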
MrgX1 antag conf – MrgX1 receptor antagonists, duplicate retest, confirmation, HEK293 cells, Fluo-4 calcium flux. shares compounds with MrgX1 antagonist. BAM8-22 calcium flux; active compounds read low. remaining BAM8-22 calcium response % of control (active compounds read low), % at 10 µM. hit rate 19% among 2,300;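 active = remaining agonist calcium response no higher than 100% minus 3 SD of agonist-only control wells, with starting fluorescence near control levels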;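 also: agonist BAM8-22 given at a near maximal EC90 to ECmax level; peak minus minimum fluorescence divided by baseline after agonist addition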
HEK293 Ca flux – nonspecific calcium signal in parental HEK293, confirmation, counter-screen for MrgX1 antagonist project, parental HEK293 cells, Fluo-4 calcium flux. AID 624111, 2012. Fluo-4 calcium fluorescence, FDSS. fluorescence ratio F(max-min)/F0 at 10 µM. hit rate 2% among 4,000. shares compounds with MrgX1 antagonist;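 active = duplicate-averaged calcium fluorescence ratio at least three times the standard deviation of buffer wells, a nonspecific response in parental cells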
HEK293 Ca counter – calcium response in parental HEK293 cells, primary screen, counter-screen for MrgX1 allosteric activator project, cell-based, Fluo-4 calcium flux, duplicate | Fluo-4 fluorescence ratio; active compounds read high | shares compounds with MrgX1 antagonist | hit rate 0.4% among 4,000 | fluorescence ratio F(max-min)/F0 at 10 µM;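 active = calcium fluorescence ratio, averaged over duplicates, at least 3 SD of the buffer-well ratio, meaning a nonspecific response in receptor-free cells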;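 also: untransfected parental HEK293 lacking MrgX1 used as counterscreen for MrgX1 allosteric activators; fluorescence change taken during the second addition on a kinetic imager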
HEK293 Ca cntr2 – calcium response in parental HEK293 cells, primary screen, counter-screen for MrgX1 agonist project, cell-based, Fluo-4 calcium flux, duplicate, agonist mode | shares compounds with MrgX1 antagonist | Fluo-4 calcium fluorescence (FDSS); active compounds read high | fluorescence ratio F(max-min)/F0 at 10 µM | hit rate 8.7% among 4,000 | AID 624115, 2012;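 active = calcium fluorescence ratio at least three times the spread of buffer wells, meaning a non-specific response in parental cells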
Each line names hits and unclear results; the compound was inactive in the other large screens (follow-up assays come after a bar, where shown).

Cc1ccc(S(=O)(=O)/N=c2\scc(C)n2C)cc1	MrgX1 antagonist -5.5 | MrgX1 antag conf inactive | HEK293 Ca flux inactive | HEK293 Ca counter inactive | HEK293 Ca cntr2 inactive
O=C(c1nc2nc(-c3ccccc3)cc(C(F)(F)F)n2n1)N1CCOCC1	MrgX1 antagonist -5.5 | MrgX1 antag conf 85% | HEK293 Ca flux inactive | HEK293 Ca counter inactive | HEK293 Ca cntr2 inactive
CCN(CC(=O)Nc1c(F)cccc1F)C(=O)/C=C/c1ccc2c(c1)OCO2	none
Cc1ccc(C(=O)NCC(=O)OC(C)C(=O)Nc2ccc(N3CCOCC3)cc2)s1 (stereo not given)	none
COc1cc2c(cc1OC)C(c1cccs1)N(C(=O)c1cccc(S(=O)(=O)N(C)C)c1)CC2 (stereo not given)	none
O=C(O)c1ccccc1-c1ccc(/C=C2\SC(=O)N(c3ccccc3)C2=O)o1	none
C=C(C)CSc1nc(C)c(Cc2ccccc2)c(=O)[nH]1	MrgX1 antagonist -6.7 | MrgX1 antag conf 85% | HEK293 Ca flux inactive | HEK293 Ca counter inactive | HEK293 Ca cntr2 inactive
CC1CCCC(NC(=O)c2cccc(S(=O)(=O)N3CCN(c4ccccc4)CC3)c2)C1C (stereo not given)	MrgX1 antagonist -9.2 | MrgX1 antag conf inactive | HEK293 Ca flux inactive | HEK293 Ca counter inactive | HEK293 Ca cntr2 inactive
CCOC(=O)C1=C(CSc2nc3c(cc2C#N)CCC3)OC(N)=C(C#N)C1c1ccccc1 (stereo not given)	none
Cc1ccc(S(=O)(=O)N2CCC(C(=O)N3CCC(C(=O)NCc4cccnc4)CC3)CC2)cc1	MrgX1 antagonist -6.6 | MrgX1 antag conf 85% | HEK293 Ca flux inactive | HEK293 Ca counter inactive | HEK293 Ca cntr2 inactive
COc1ccc(NC(=O)CSc2nnc(CN3CCOCC3)n2C)cc1Cl	MrgX1 antagonist -7.1 | MrgX1 antag conf inactive | HEK293 Ca flux inactive | HEK293 Ca counter inactive | HEK293 Ca cntr2 inactive
COc1ccc(OC)c(NC(=O)C23CC4CC(C2)CC(n2cnc(Br)n2)(C4)C3)c1	MrgX1 antagonist -5.25 | MrgX1 antag conf inactive | HEK293 Ca flux inactive | HEK293 Ca counter inactive | HEK293 Ca cntr2 inactive
O=C(c1cc(-c2ccccn2)nc2ccc(Br)cc12)N1CCN(S(=O)(=O)c2ccccc2)CC1	MrgX1 antagonist -6.7 | MrgX1 antag conf inactive | HEK293 Ca flux inactive | HEK293 Ca counter inactive | HEK293 Ca cntr2 inactive
O=C1Cc2ccccc2C(=O)N1c1cccc(Cl)c1	none
Cc1ccc2nc(-c3ccc(N4C(=N)SC5CS(=O)(=O)CC54)cc3)sc2c1 (stereo not given)	MrgX1 antagonist -7.3 | MrgX1 antag conf 85% | HEK293 Ca flux inactive | HEK293 Ca counter inactive | HEK293 Ca cntr2 inactive
COc1ccc(OC)c(CNS(=O)(=O)c2cn(C)cn2)c1	MrgX1 antagonist -4.5 | MrgX1 antag conf inactive | HEK293 Ca flux inactive | HEK293 Ca counter inactive | HEK293 Ca cntr2 inactive
CC(Oc1ccccc1)C(=O)N1CCN=C1SCc1ccc(F)cc1 (stereo not given)	none
COCCNC(=O)C(=O)NCC1OCCN1C(=O)c1ccc(Cl)cc1 (stereo not given)	MrgX1 antagonist -5.63 | MrgX1 antag conf inactive | HEK293 Ca flux inactive | HEK293 Ca counter inactive | HEK293 Ca cntr2 inactive
O=C1CSC(c2cccc([N+](=O)[O-])c2)N1c1ccc(O)cc1 (stereo not given)	none
CN(C)S(=O)(=O)N(CC(=O)Nc1ccc(F)c(F)c1)c1ccccc1	MrgX1 antagonist -6.1 | MrgX1 antag conf inactive | HEK293 Ca flux inactive | HEK293 Ca counter inactive | HEK293 Ca cntr2 inactive
COc1ccc(C(=O)NCC(=O)OCC(=O)Nc2sccc2C#N)cc1OC	MrgX1 antagonist -4.6 | MrgX1 antag conf inactive | HEK293 Ca flux inactive | HEK293 Ca counter inactive | HEK293 Ca cntr2 inactive
COc1ccc(NC(=O)c2nc[nH]c2C(=O)N2CCN(C(=O)OC(C)(C)C)CC2)cc1	MrgX1 antagonist -7.7 | MrgX1 antag conf inactive | HEK293 Ca flux inactive | HEK293 Ca counter inactive | HEK293 Ca cntr2 inactive
CNc1nc(CC(C)=O)ns1	none
Cc1cccnc1NC(=S)NC(=O)c1cncc(Br)c1	MrgX1 antagonist -4.6 | MrgX1 antag conf inactive | HEK293 Ca flux inactive | HEK293 Ca counter inactive | HEK293 Ca cntr2 inactive
COc1ccc(NC(=O)CN(C)C(=O)Cn2c(=O)oc3ccccc32)cc1	none
N#Cc1nc(Cc2ccccc2)oc1NCCN1CCOCC1	MrgX1 antagonist -7.5 | MrgX1 antag conf inactive | HEK293 Ca flux inactive | HEK293 Ca counter inactive | HEK293 Ca cntr2 inactive
COc1ccccc1-c1nc(S(=O)(=O)c2ccccc2)c(N2CCOCC2)o1	none
CCOC(=O)c1cnc2c(cnn2C)c1NCCC(O)C(F)(F)F (stereo not given)	MrgX1 antagonist -4.8 | MrgX1 antag conf inactive | HEK293 Ca flux inactive | HEK293 Ca counter inactive | HEK293 Ca cntr2 inactive
O=C(CCCn1c(SCc2cccc(F)c2)nc2ccccc2c1=O)NCC1CCCO1 (stereo not given)	MrgX1 antagonist -5.2 | MrgX1 antag conf inactive | HEK293 Ca flux inactive | HEK293 Ca counter inactive | HEK293 Ca cntr2 inactive
COc1ccc(COC(=O)c2ccc(S(=O)(=O)N3CCC(C)CC3)cc2)cc1	MrgX1 antagonist -6.8 | MrgX1 antag conf inactive | HEK293 Ca flux inactive | HEK293 Ca counter inactive | HEK293 Ca cntr2 inactive
O=C(NCCN1CCCC1)C(c1ccccc1)c1ccccc1	none
Cc1ccc(C2=NOC(=O)/C2=C\c2ccccc2)cc1	none
CC(=O)c1cccc(NS(=O)(=O)c2c(C(=O)N3CCOCC3)c(C)n(C)c2C)c1	none
Cn1c(=O)[nH]c(=O)c2c1nc(SCC(=O)O)n2CCCc1ccccc1	MrgX1 antagonist -6.86 | MrgX1 antag conf 83.8% | HEK293 Ca flux inactive | HEK293 Ca counter inactive | HEK293 Ca cntr2 inactive
COC(OC)c1ccnc(-c2ccc(OC(=O)c3ccccc3)cc2)n1	MrgX1 antagonist -9.2 | MrgX1 antag conf inactive | HEK293 Ca flux inactive | HEK293 Ca counter inactive | HEK293 Ca cntr2 inactive
COc1ccc(-c2cc(C(=O)N3CCCCC3)c3ccccc3n2)cc1OC	none
O=C(Nc1ccc(S(=O)(=O)N2CCCC2)cc1)c1ccc(CN2CCOCC2)cc1	none
